Measurements from ChEMBL document CHEMBL1126990, “Design and synthesis of 18F-labeled neurotoxic analogs of MPTP” (J Med Chem, 1993).

Assays:
Assay type in all cases: ADME
[1] = Ratio between Vmax and Km
Summary of the method: (§1)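 Rat liver MAO (crude P2 mitochondrial fraction from adult male Wistar rats, in pH 7.4 phosphate buffer) incubated with substrate at 30 μM to 5 mM; colorimetric detection of H2O2 formed. Blanks contained 0.1 mM pargyline. Vmax and Km from linear regression of Lineweaver-Burk plots; means ± SE of n separate experiments; ANOVA with post-hoc Scheffe test.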

Rattus norvegicus = species on record: Rattus norvegicus; experiment: Maximal rate (Vmax) for oxidation by rat liver MAO (results are means of number of separate experiments, n=5); summary of the method: as §1
[2] = separate experiments, n=5); summary of the method: as §1

## CN1CC=C(c2ccccc2)CC1
[1]
  Ratio: 2.42
Rattus norvegicus
  Vmax: 218 nM hr-1 (mg of protein)-1
[2]
  Km: 90 µM
